{"source": "paper PMC6071421", "about": "(Journal of investigative medicine : the official …, 2017)", "biological_target": "T1, FFA2 (GPR43; Ffar2) (Mus musculus, UniProt Q8VCK6)", "T1 sequence (Q8VCK6 1-330)": "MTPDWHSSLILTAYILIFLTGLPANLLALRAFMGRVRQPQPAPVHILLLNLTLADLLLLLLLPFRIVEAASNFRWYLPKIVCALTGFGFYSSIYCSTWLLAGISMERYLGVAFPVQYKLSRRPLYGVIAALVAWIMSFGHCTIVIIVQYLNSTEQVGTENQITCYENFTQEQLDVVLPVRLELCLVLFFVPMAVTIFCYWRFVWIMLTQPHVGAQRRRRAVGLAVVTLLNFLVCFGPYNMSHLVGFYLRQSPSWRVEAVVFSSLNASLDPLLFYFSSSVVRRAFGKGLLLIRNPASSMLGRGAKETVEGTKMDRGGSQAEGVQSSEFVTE", "test": "Ca2+ mobilization, Fluo-8, fluorometric imaging plate reader, beta TC3 cells", "type": "cell-based", "conditions": "agonist; endogenous receptor in beta TC3 cells; N = 13", "summary_of_the_method": "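Mouse βTC3 β cells (express Ffar2 but not Ffar3) loaded with 5 μM Fluo-8 for 60 min at 37°C. Test compounds were added as serial dilutions, each concentration in quadruplicate, and fluorescence was read on a FLIPR. Response was delta F/f: (post-stimulation max − pre-stimulation min)/pre-stimulation min. pEC50 and Emax came from non-linear regression. Experiments were repeated in triplicate.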", "data": [{"smiles": "CC(=O)O", "note": "[Acetate]", "values": [{"measurement": "pEC50", "value": "2.32±0.21 -log M"}]}]}
